In ChEMBL document CHEMBL1177643, “Synthesis, DNA-binding ability and anticancer activity of benzothiazole/benzoxazole-pyrrolo[2,1-c][1,4]benzodiazepine conjugates” (Bioorg Med Chem, 2010):

Key:
[1] = test system: CCRF-CEM; assay: Growth inhibition of human CCRF-CEM cells after 48 hrs by sulforhodamine B assay; assay type: functional
Method in brief: (§1)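 Dose–response in each cell line over at least five concentrations at 10-fold dilutions, with 48 h continuous exposure and sulforhodamine B read-out.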

[2] = test system: NCI-H522; assay: Growth inhibition of human NCI-H522 cells after 48 hrs by sulforhodamine B assay; assay type: functional; conditions: NCI-H522, 48 h
Method in brief: (§2)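 Panel of 60 human cancer cell lines; for each compound, dose–response curves per cell line measured at a minimum of five concentrations at 10-fold dilutions. Cells exposed continuously to drug for 48 h, and growth was read out by sulforhodamine B staining.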

[3] = test system: LOX IMVI; assay: Growth inhibition of human LOXIMVI cells after 48 hrs by sulforhodamine B assay; assay type: functional; method in brief: as §2
[4] = test system: SN12C; assay: Growth inhibition of human SN12C cells after 48 hrs by sulforhodamine B assay; assay type: functional; method in brief: as §2
[5] = test system: ACHN; assay: Growth inhibition of human ACHN cells after 48 hrs by sulforhodamine B assay; assay type: functional; method in brief: as §1
[6] = test system: HCC 2998; assay: Growth inhibition of human HCC2998 cells after 48 hrs by sulforhodamine B assay; assay type: functional; conditions: HCC 2998, 48 h; method in brief: as §2
[7] = test system: MDA-MB-231; assay: Growth inhibition of human MDA-MB-231 cells after 48 hrs by sulforhodamine B assay; assay type: functional; conditions: MDA-MB-231, 48 h; method in brief: as §2
[8] = test system: UACC-62; assay: Growth inhibition of human UACC62 cells after 48 hrs by sulforhodamine B assay; assay type: functional; conditions: UACC-62, 48 h; method in brief: as §2
[9] = test system: NCI-H226; assay: Growth inhibition of human NCI-H226 cells after 48 hrs by sulforhodamine B assay; assay type: functional; conditions: NCI-H226, 48 h; method in brief: as §2
[10] = test system: SF-295; assay: Growth inhibition of human SF295 cells after 48 hrs by sulforhodamine B assay; assay type: functional; conditions: SF-295, 48 h; method in brief: as §2
[11] = test system: BT-549; assay: Growth inhibition of human BT549 cells after 48 hrs by sulforhodamine B assay; assay type: functional; conditions: BT-549, 48 h; method in brief: as §1
[12] = test system: OVCAR-4; assay: Growth inhibition of human OVCAR4 cells after 48 hrs by sulforhodamine B assay; assay type: functional; conditions: OVCAR-4, 48 h; method in brief: as §2
[13] = test system: NCI/ADR-RES; assay: Growth inhibition of human NCI/ADR-RES cells after 48 hrs by sulforhodamine B assay; assay type: functional; method in brief: as §2
[14] = test system: MOLT-4; assay: Growth inhibition of human MOLT4 cells after 48 hrs by sulforhodamine B assay; assay type: functional; conditions: MOLT-4, 48 h; method in brief: as §2
[15] = test system: KM12; assay: Growth inhibition of human KM12 cells after 48 hrs by sulforhodamine B assay; assay type: functional; conditions: KM12, 48 h; method in brief: as §2
[16] = test system: SNB-19; assay: Growth inhibition of human SNB19 cells after 48 hrs by sulforhodamine B assay; assay type: functional; conditions: SNB-19, 48 h; method in brief: as §2
[17] = test system: K562; assay: Growth inhibition of human K562 cells after 48 hrs by sulforhodamine B assay; assay type: functional; conditions: K562, 48 h; method in brief: as §2
[18] = Growth inhibition of human […] cells after 48 hrs by sulforhodamine B assay; assay type: functional; method in brief: as §2
[19] = test system: MCF7; assay: Growth inhibition of human MCF7 cells after 48 hrs by sulforhodamine B assay; assay type: functional; conditions: MCF7, 48 h; method in brief: as §2
[20] = test system: A498; assay: Growth inhibition of human A498 cells after 48 hrs by sulforhodamine B assay; assay type: functional; conditions: A498, 48 h; method in brief: as §1
[21] = test system: T47D; assay: Growth inhibition of human T47D cells after 48 hrs by sulforhodamine B assay; assay type: functional; method in brief: as §2
[22] = test system: HCT-15; assay: Growth inhibition of human HCT15 cells after 48 hrs by sulforhodamine B assay; assay type: functional; conditions: HCT-15, 48 h; method in brief: as §2
[23] = test system: TK-10; assay: Growth inhibition of human TK10 cells after 48 hrs by sulforhodamine B assay; assay type: functional; conditions: TK-10, 48 h; method in brief: as §2
[24] = test system: PC-3; assay: Growth inhibition of human PC3 cells after 48 hrs by sulforhodamine B assay; assay type: functional; conditions: PC-3, 48 h; method in brief: as §2
[25] = test system: 786-0; assay: Growth inhibition of human 786-0 cells after 48 hrs by sulforhodamine B assay; assay type: functional; conditions: 786-0, 48 h; method in brief: as §1
[26] = test system: UO-31; assay: Growth inhibition of human UO31 cells after 48 hrs by sulforhodamine B assay; assay type: functional; conditions: UO-31, 48 h; method in brief: as §2
[27] = test system: HOP-92; assay: Growth inhibition of human HOP92 cells after 48 hrs by sulforhodamine B assay; assay type: functional; conditions: HOP-92, 48 h; method in brief: as §2
[28] = test system: HT-29; assay: Growth inhibition of human HT-29 cells after 48 hrs by sulforhodamine B assay; assay type: functional; conditions: HT-29, 48 h; method in brief: as §2
[29] = test system: DU-145; assay: Growth inhibition of human DU145 cells after 48 hrs by sulforhodamine B assay; assay type: functional; conditions: DU-145, 48 h; method in brief: as §1
[30] = test system: A549; assay: Growth inhibition of human A549 cells after 48 hrs by sulforhodamine B assay; assay type: functional; conditions: A549, 48 h; method in brief: as §1
[31] = test system: SK-MEL-2; assay: Growth inhibition of human SK-MEL-2 cells after 48 hrs by sulforhodamine B assay; assay type: functional; conditions: SK-MEL-2, 48 h; method in brief: as §2
[32] = test system: HL-60; assay: Growth inhibition of human HL-60(TB) cells after 48 hrs by sulforhodamine B assay; assay type: functional; conditions: HL-60, 48 h; method in brief: as §2
[33] = test system: UACC-257; assay: Growth inhibition of human UACC257 cells after 48 hrs by sulforhodamine B assay; assay type: functional; conditions: UACC-257, 48 h; method in brief: as §2
[34] = test system: MDA-MB-435; assay: Growth inhibition of human MDA-MB-435 cells after 48 hrs by sulforhodamine B assay; assay type: functional; conditions: MDA-MB-435, 48 h; method in brief: as §2
[35] = test system: CAKI-1; assay: Growth inhibition of human Caki1 cells after 48 hrs by sulforhodamine B assay; assay type: functional; conditions: CAKI-1, 48 h; method in brief: as §1
[36] = test system: SK-OV-3; assay: Growth inhibition of human SKOV3 cells after 48 hrs by sulforhodamine B assay; assay type: functional; conditions: SK-OV-3, 48 h; method in brief: as §2
[37] = test system: OVCAR-5; assay: Growth inhibition of human OVCAR5 cells after 48 hrs by sulforhodamine B assay; assay type: functional; conditions: OVCAR-5, 48 h; method in brief: as §2
[38] = test system: NCI-H460; assay: Growth inhibition of human NCI-H460 cells after 48 hrs by sulforhodamine B assay; assay type: functional; conditions: NCI-H460, 48 h; method in brief: as §2
[39] = test system: SF-539; assay: Growth inhibition of human SF539 cells after 48 hrs by sulforhodamine B assay; assay type: functional; conditions: SF-539, 48 h; method in brief: as §2
[40] = test system: Calf thymus DNA; assay: Binding affinity to calf thymus duplex-form DNA assessed as melting temperature at 1:5 compound/DNA ratio after 18 hrs; assay type: nucleic-acid assay; conditions: Bos taurus
[41] = test system: COLO 205; assay: Growth inhibition of human COLO205 cells after 48 hrs by sulforhodamine B assay; assay type: functional; conditions: COLO 205, 48 h; method in brief: as §1
[42] = test system: SK-MEL-28; assay: Growth inhibition of human SK-MEL-28 cells after 48 hrs by sulforhodamine B assay; assay type: functional; conditions: SK-MEL-28, 48 h; method in brief: as §2
[43] = test system: M14; assay: Growth inhibition of human M14 cells after 48 hrs by sulforhodamine B assay; assay type: functional; conditions: M14, 48 h; method in brief: as §2
[44] = test system: HCT-116; assay: Growth inhibition of human HCT116 cells after 48 hrs by sulforhodamine B assay; assay type: functional; conditions: HCT-116, 48 h; method in brief: as §2
[45] = test system: SF-268; assay: Growth inhibition of human SF268 cells after 48 hrs by sulforhodamine B assay; assay type: functional; conditions: SF-268, 48 h; method in brief: as §2
[46] = test system: IGROV-1; assay: Growth inhibition of human IGROV1 cells after 48 hrs by sulforhodamine B assay; assay type: functional; conditions: IGROV-1, 48 h; method in brief: as §2
[47] = test system: OVCAR-8; assay: Growth inhibition of human OVCAR8 cells after 48 hrs by sulforhodamine B assay; assay type: functional; conditions: OVCAR-8, 48 h; method in brief: as §2
[48] = test system: EKVX; assay: Growth inhibition of human EKVX cells after 48 hrs by sulforhodamine B assay; assay type: functional; method in brief: as §1
[49] = test system: RXF 393; assay: Growth inhibition of human RXF393 cells after 48 hrs by sulforhodamine B assay; assay type: functional; conditions: RXF 393, 48 h; method in brief: as §2
[50] = test system: Malme-3M; assay: Growth inhibition of human MALME-3M cells after 48 hrs by sulforhodamine B assay; assay type: functional; method in brief: as §2
[51] = test system: SW-620; assay: Growth inhibition of human SW620 cells after 48 hrs by sulforhodamine B assay; assay type: functional; conditions: SW-620, 48 h; method in brief: as §2
[52] = test system: Hs-578T; assay: Growth inhibition of human Hs 578T cells after 48 hrs by sulforhodamine B assay; assay type: functional; method in brief: as §2
[53] = test system: SR; assay: Growth inhibition of human SR cells after 48 hrs by sulforhodamine B assay; assay type: functional; method in brief: as §2
[54] = test system: HOP-62; assay: Growth inhibition of human HOP62 cells after 48 hrs by sulforhodamine B assay; assay type: functional; conditions: HOP-62, 48 h; method in brief: as §2
[55] = test system: SK-MEL-5; assay: Growth inhibition of human SK-MEL-5 cells after 48 hrs by sulforhodamine B assay; assay type: functional; conditions: SK-MEL-5, 48 h; method in brief: as §2
[56] = test system: NCI-H322M; assay: Growth inhibition of human NCI-H322M cells after 48 hrs by sulforhodamine B assay; assay type: functional; method in brief: as §2
[57] = test system: SNB-75; assay: Growth inhibition of human SNB75 cells after 48 hrs by sulforhodamine B assay; assay type: functional; conditions: SNB-75, 48 h; method in brief: as §2
[58] = test system: NCI-H23; assay: Growth inhibition of human NCI-H23 cells after 48 hrs by sulforhodamine B assay; assay type: functional; conditions: NCI-H23, 48 h; method in brief: as §2
[59] = test system: OVCAR-3; assay: Growth inhibition of human OVCAR-3 cells after 48 hrs by sulforhodamine B assay; assay type: functional; conditions: OVCAR-3, 48 h; method in brief: as §2
[60] = test system: U-251; assay: Growth inhibition of human U251 cells after 48 hrs by sulforhodamine B assay; assay type: functional; conditions: U-251, 48 h; method in brief: as §2

COc1cc2c(cc1OCCCCCOc1ccc(-c3nc4ccccc4s3)cc1)N=C[C@@H]1CCCN1C2=O
GI50 [1]: 269 nM
GI50 [2]: 550 nM
GI50 [3]: 240 nM
GI50 [4]: 813 nM
GI50 [5]: 1100 nM
GI50 [6]: 631 nM
GI50 [7]: 263 nM
GI50 [8]: 1170 nM
GI50 [9]: 1510 nM
GI50 [10]: 776 nM
GI50 [11]: 229 nM
GI50 [12]: 2140 nM
GI50 [13]: 1120 nM
GI50 [14]: 282 nM
GI50 [15]: 1550 nM
GI50 [16]: 2950 nM
GI50 [17]: 363 nM
GI50 [18]: 398 nM
GI50 [19]: 331 nM
GI50 [20]: 2240 nM
GI50 [21]: 234 nM
GI50 [22]: 933 nM
GI50 [23]: 3.47 µM
GI50 [24]: 234 nM
GI50 [25]: 263 nM
GI50 [26]: 724 nM
GI50 [27]: 269 nM
GI50 [28]: 457 nM
GI50 [29]: 355 nM
GI50 [30]: 2570 nM
GI50 [31]: 1550 nM
GI50 [32]: 562 nM
GI50 [33]: 2240 nM
GI50 [34]: 1380 nM
GI50 [35]: 513 nM
GI50 [36]: 2570 nM
GI50 [37]: 661 nM
GI50 [38]: 347 nM
GI50 [39]: 479 nM
ΔTm [40]: 4.3 °C
GI50 [41]: 389 nM
GI50 [42]: 3.89 µM
GI50 [43]: 324 nM
GI50 [44]: 347 nM
GI50 [45]: 3.24 µM
GI50 [46]: 2690 nM
GI50 [47]: 813 nM
GI50 [48]: 1550 nM
GI50 [49]: 200 nM
GI50 [50]: 1230 nM
GI50 [51]: 1020 nM
GI50 [52]: 1320 nM
GI50 [53]: 19.1 nM
GI50 [54]: 407 nM
GI50 [55]: 339 nM
GI50 [56]: 1950 nM
GI50 [57]: 1200 nM
GI50 [58]: 891 nM
GI50 [59]: 741 nM
GI50 [60]: 457 nM
